Data taken from ChEMBL document CHEMBL3272319, “Alkyl streptozotocin analogues with improved biological activities” (J Med Chem, 1976).

Legend:
[1] = Antitumor activity against mouse S180A allografted in ICR mouse assessed as tumor growth at 25 mg/kg, ip qd for 5 days measured on day 7 relative to control; type: functional; settings: route intraperitoneal
How it was run: (§1)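 Ascites Sarcoma 180 (1 × 10^7 cells) implanted into ICR mice, six animals per group. Five daily ip injections in saline (days 1–5). Sacrificed day 7. T/C % computed from total packed cell volume (ascites volume × PCV) vs controls. Grades: 100-66 = -, 65-41 = +, 40-11 = ++, 10-0 = +++.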

[2] = system: Mus musculus; test: Toxicity in ICR mouse allografted with mouse S180A assessed as mortality at 25 mg/kg, ip qd for 5 days; type: organism-based; set-up: dose 25 mg/kg, route intraperitoneal; settings: in vivo, 120 h
How it was run: (§2)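 Ascites Sarcoma 180 (1 × 10^7 cells) implanted into ICR mice, six per group; compound in saline ip once daily days 1-5; sacrifice on day 7; total packed cell volume (ascites volume × PCV) compared with controls as T/C %; mortality recorded.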

[3] = system: Ehrlich; test: Antitumor activity against mouse EAC allografted in ICR mouse assessed as tumor growth at 150 mg/kg, ip qd for 5 days measured on day 7 relative to control; type: functional; settings: route intraperitoneal
How it was run: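 Ehrlich ascites carcinoma (1 × 10^7 cells) implanted into ICR mice, six per group. Drug in saline ip, qd days 1–5. Mice killed day 7. Total packed cell volume = ascites volume × % packed cell volume; T/C % = TPCV treated/control × 100. Activity graded from T/C.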

[4] = system: Mus musculus; test: Toxicity in ICR mouse allografted with mouse EAC assessed as mortality at 150 mg/kg, ip qd for 5 days; type: organism-based; set-up: dose 150 mg/kg, route intraperitoneal; settings: in vivo, 120 h
How it was run: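 Ehrlich ascites carcinoma (1 × 10^7 cells) implanted into ICR mice, six per group; compound ip daily for 5 days; mice sacrificed day 7; tumour burden as total packed cell volume (ascites volume × PCV), T/C % vs controls; mortality recorded.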

[5] = system: L1210; test: Antitumor activity against mouse L1210 cells allografted in BDF1 mouse assessed as increase in host lifespan at 50 mg/kg, ip qd for 5 days relative to control; type: functional; settings: 120 h, route intraperitoneal
How it was run: (§3)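 L1210 (1 × 10^5 cells) implanted into BDF1 mice, six per group; compound in saline ip once daily days 1-5; effect read as % increase in life span, ILS = [(treated life span/control life span) − 1] × 100.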

[6] = system: Mus musculus; test: Toxicity in BDF1 mouse allografted with mouse L1210 cells assessed as mortality at 50 mg/kg, ip qd for 5 days; type: organism-based; set-up: dose 50 mg/kg, route intraperitoneal; settings: in vivo, 120 h; how it was run: as §3
[7] = system: Rattus norvegicus; test: Diabetogenic activity in Wistar rat assessed as increase in blood sugar level at 68 mg/kg, iv administered as single dose by glucose oxidase method; type: ADME, organism-based; set-up: dose 68 mg/kg, route intravenous; settings: in vivo
How it was run: (§4)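 Male Wistar rats, about 200 g, five per group, fasted 16 h. Single iv dose into the femoral vein in physiological saline, equimolar across compounds. Caudal-vein blood sampled at set times over 24 h. Sugar measured by glucose oxidase.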

[8] = system: Rattus norvegicus; test: Diabetogenic activity in Wistar rat assessed as increase in blood sugar level at 30 to 120 mg/kg, ip qd for 1 month measured 24 hrs last drug dosage by glucose oxidase method; type: ADME, organism-based; set-up: dose 30-120 mg/kg, route intraperitoneal; settings: in vivo
How it was run: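 Male Wistar rats, about 150 g, five per group. Drug in physiological saline given ip qd on days 1–30. Blood drawn 24 h after the last dose. Sugar measured by glucose oxidase.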

[9] = system: Bacillus subtilis; test: Antibacterial activity against Bacillus subtilis ATCC 6633 assessed as growth inhibition after 18 hrs by broth dilution method; type: functional; settings: ATCC 6633, 18 h
How it was run: (§5)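 Twofold serial dilutions in heart infusion broth. Inoculum was a 24-h heart infusion broth culture diluted 100-fold in physiological saline. Tubes incubated 30 °C for 18 h; the table footnote gives 32 °C for 24 h. MIC in µg/ml is the lowest level giving complete growth inhibition.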

[10] = system: Escherichia coli; test: Antibacterial activity against Escherichia coli NIHJ JC-2 assessed as growth inhibition after 18 hrs by broth dilution method; type: functional; settings: NIHJ JC-2, 18 h; how it was run: as §5
[11] = system: Klebsiella pneumoniae; test: Antibacterial activity against Klebsiella pneumoniae ATCC 10031 assessed as growth inhibition after 18 hrs by broth dilution method; type: functional; settings: ATCC 10031, 18 h; how it was run: as §5
[12] = system: Proteus vulgaris; test: Antibacterial activity against Proteus vulgaris AHU 1469 assessed as growth inhibition after 18 hrs by broth dilution method; type: functional; settings: AHU 1469, 18 h; how it was run: as §5
[13] = system: Pseudomonas fluorescens; test: Antibacterial activity against Pseudomonas fluorescens NIHJ B-254 assessed as growth inhibition after 18 hrs by broth dilution method; type: functional; settings: NIHJ B-254, 18 h; how it was run: as §5
[14] = system: Salmonella typhi; test: Antibacterial activity against Salmonella typhi IFM 3020 assessed as growth inhibition after 18 hrs by broth dilution method; type: functional, Salmonella enterica subsp. enterica serovar Typhi; settings: Salmonella enterica, IFM 3020, 18 h
How it was run: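 Twofold serial dilutions in heart infusion broth; inoculum from 24 h heart infusion broth culture diluted 100-fold in physiological saline; tubes incubated 30 °C for 18 h; MIC (µg/ml) = lowest level giving complete growth inhibition.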

[15] = system: Micrococcus luteus; test: Antibacterial activity against Sarcina lutea ATCC 9341 assessed as growth inhibition after 18 hrs by broth dilution method; type: functional; settings: ATCC 9341, 18 h; how it was run: as §5
[16] = system: Shigella sonnei; test: Antibacterial activity against Shigella sonnei assessed as growth inhibition after 18 hrs by broth dilution method; type: functional; how it was run: as §5
[17] = system: Staphylococcus aureus; test: Antibacterial activity against Staphylococcus aureus FDA 209P JC-1 assessed as growth inhibition after 18 hrs by broth dilution method; type: functional; settings: FDA 209P JC-1, 18 h; how it was run: as §5
[18] = system: Enterococcus faecalis; test: Antibacterial activity against Streptococcus faecalis ATCC 10541 assessed as growth inhibition after 18 hrs by broth dilution method; type: functional; settings: ATCC 10541, 18 h; how it was run: as §5
[19] = (§6) Acute toxicity in ip dosed JCL-ICR mouse assessed as animal death; type: organism-based; settings: JCL-ICR, in vivo
How it was run: (§7)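 Groups of ten female JCL-ICR mice given single ip dose in physiological saline; deaths followed over 7 days; LD50 (and LD10) derived by Litchfield–Wilcoxon method.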

[20] = system: Mus musculus; test: as §6; type: organism-based; settings: in vivo; how it was run: as §7
[21] = system: Mus musculus; test: Ratio of compound LD10 to streptozotocin LD10 for JCL-ICR mouse; type: ADME, organism-based; settings: in vivo
[22] = Ratio of compound LD50 to streptozotocin LD50 for JCL-ICR mouse; type: ADME, organism-based; settings: in vivo
[23] = Acute toxicity in iv dosed mouse; type: organism-based; settings: in vivo
[24] = Acute toxicity in iv dosed dog; type: organism-based, Canis lupus familiaris; settings: in vivo
[25] = Therapeutic index, ratio of LD10 for JCL-ICR mouse to ED90 for mouse S180A cells allografted in ICR mouse; settings: read-out: TI
[26] = system: Mus musculus; test: Toxicity in ip dosed BDF1 mouse allografted with mouse L1210 cells assessed as optimal dose required for mortality administered qd for 5 days; type: organism-based; settings: in vivo, 120 h
[27] = Antitumor activity against mouse S180A cells allografted in ip dosed ICR mouse administered qd for 5 days; type: functional; settings: 120 h; how it was run: as §1
[28] = system: L1210; test: Antitumor activity against mouse L1210 cells allografted in ip dosed BDF1 mouse assessed as 30% increase in host lifespan administered for qd for 5 days; type: functional
[29] = Antitumor activity against mouse S180A allografted in ICR mouse assessed as tumor growth at 100 mg/kg, ip qd for 5 days measured on day 7 relative to control; type: functional; settings: route intraperitoneal; how it was run: as §1
[30] = system: Mus musculus; test: Toxicity in ICR mouse allografted with mouse S180A assessed as mortality at 100 mg/kg, ip qd for 5 days; type: organism-based; set-up: dose 100 mg/kg, route intraperitoneal; settings: in vivo, 120 h; how it was run: as §2
[31] = system: Rattus norvegicus; test: Diabetogenic activity in iv dosed Wistar rat assessed as increase in blood sugar level administered as single dose by glucose oxidase method; type: ADME, organism-based; settings: in vivo; how it was run: as §4

Question: For `CO[C@@H]1O[C@H](CO)[C@@H](O)[C@H](O)[C@H]1NC(=O)N(C)N=O`, which T/C [1] is on record?
Answer: 22%

Question: And the Activity [2]?
Answer: Non-toxic

Question: What about the T/C [3] of the same compound?
Answer: 1%

Question: And the Activity [4]?
Answer: Non-toxic

Question: And the ILS at 50 mg/kg [5]?
Answer: 40%

Question: What about the Activity [6] of the same compound?
Answer: Non-toxic

Question: What about the Activity [7] of the same compound?
Answer: Non-toxic

Question: And the Activity [8]?
Answer: Non-toxic

Question: And the MIC [9]?
Answer: > 1000 µg/mL

Question: And the MIC [10]?
Answer: > 1000 µg/mL

Question: What about the MIC [11] of the same compound?
Answer: > 1000 µg/mL

Question: And the MIC [12]?
Answer: > 1000 µg/mL

Question: And the MIC [13]?
Answer: > 1000 µg/mL

Question: What about the MIC [14] of the same compound?
Answer: > 1000 µg/mL

Question: What about the MIC [15] of the same compound?
Answer: > 1000 µg/mL

Question: And the MIC [16]?
Answer: > 1000 µg/mL

Question: And the MIC [17]?
Answer: > 1000 µg/mL

Question: What about the MIC [18] of the same compound?
Answer: > 1000 µg/mL

Question: What about the LD50 [19] of the same compound?
Answer: 1700 mg/kg

Question: What about the LD10 [20] of the same compound?
Answer: 800 mg/kg

Question: And the Ratio [21]?
Answer: 2

Question: And the selectivity ratio [22]?
Answer: 2

Question: And the LD50 [23]?
Answer: 1620 mg/kg

Question: And the LD50 [24]?
Answer: 400 mg/kg

Question: And the selectivity ratio [25]?
Answer: 16

Question: And the Activity [26]?
Answer: 400 mg/kg/day

Question: And the ED90 [27]?
Answer: 50 mg/kg/day

Question: And the Activity [28]?
Answer: 33 mg/kg/day

Question: For `CCN(N=O)C(=O)N[C@H]1[C@H](OC)O[C@H](CO)[C@@H](O)[C@@H]1O`, which T/C [29] is on record?
Answer: 65%

Question: What about the Activity [30] of the same compound?
Answer: Non-toxic

Question: And the ILS at 50 mg/kg [5]?
Answer: 14%

Question: What about the Activity [6] of the same compound?
Answer: Non-toxic

Question: And the MIC [9]?
Answer: > 1000 µg/mL

Question: And the MIC [10]?
Answer: > 1000 µg/mL

Question: And the MIC [11]?
Answer: > 1000 µg/mL

Question: What about the MIC [12] of the same compound?
Answer: > 1000 µg/mL

Question: What about the MIC [13] of the same compound?
Answer: > 1000 µg/mL

Question: And the MIC [14]?
Answer: > 1000 µg/mL

Question: And the MIC [15]?
Answer: > 1000 µg/mL

Question: What about the MIC [16] of the same compound?
Answer: > 1000 µg/mL

Question: What about the MIC [17] of the same compound?
Answer: > 1000 µg/mL

Question: And the MIC [18]?
Answer: > 1000 µg/mL

Question: And the LD50 [19]?
Answer: 1700 mg/kg

Question: What about the LD10 [20] of the same compound?
Answer: 1380 mg/kg

Question: What about the Ratio [21] of the same compound?
Answer: 2

Question: And the selectivity ratio [22]?
Answer: 2

Question: What about the Activity [31] of the same compound?
Answer: Non-toxic
